Experimental data reported in ChEMBL document CHEMBL4680191, “Discovery of novel akt1 inhibitor induces autophagy associated death in hepatocellular carcinoma cells” (Eur J Med Chem, 2020).
Activity calls are given as the source filed them. No cut-off for these calls is given here.

Experiments:
[1] = tested on: RAC-gamma serine/threonine-protein kinase (Homo sapiens), Q9Y243 [S472D]; assay: Inhibition of full length human Akt3 S472D mutant assessed as remaining activity at 1 uM using GRPRTSSFAEGKK as substrate incubated for 40 mins by scintillation counting method relative to control
RAC-gamma serine/threonine-protein kinase (Homo sapiens), Q9Y243 [S472D], sequence (Q9Y243 whole entry S472D): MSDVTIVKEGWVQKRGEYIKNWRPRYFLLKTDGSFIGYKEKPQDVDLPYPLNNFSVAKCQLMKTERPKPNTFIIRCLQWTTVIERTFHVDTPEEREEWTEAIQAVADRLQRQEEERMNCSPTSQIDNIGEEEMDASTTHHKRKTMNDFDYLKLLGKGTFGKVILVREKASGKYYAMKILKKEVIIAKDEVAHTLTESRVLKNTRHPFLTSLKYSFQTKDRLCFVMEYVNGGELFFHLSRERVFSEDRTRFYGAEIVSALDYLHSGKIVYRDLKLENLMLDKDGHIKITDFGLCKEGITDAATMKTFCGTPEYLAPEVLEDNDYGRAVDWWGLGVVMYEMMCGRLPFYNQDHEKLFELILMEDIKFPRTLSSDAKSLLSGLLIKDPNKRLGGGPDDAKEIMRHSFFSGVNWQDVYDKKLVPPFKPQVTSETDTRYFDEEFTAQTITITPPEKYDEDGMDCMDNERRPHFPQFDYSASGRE
In short: (§1)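 Eurofins KinaseProfiler kinase assay on human Akt1, Akt2 and Akt3. Compounds were tested at 1 µM. Residual kinase activity is reported as % of control.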

[2] = tested on: RAC-beta serine/threonine-protein kinase (Homo sapiens), P31751 [S474D]; assay: Inhibition of full length human Akt2 S474D mutant assessed as remaining activity at 1 uM using GRPRTSSFAEGKK as substrate incubated for 40 mins by scintillation counting method relative to control; in short: as §1
RAC-beta serine/threonine-protein kinase (Homo sapiens), P31751 [S474D], sequence (P31751 whole entry S474D): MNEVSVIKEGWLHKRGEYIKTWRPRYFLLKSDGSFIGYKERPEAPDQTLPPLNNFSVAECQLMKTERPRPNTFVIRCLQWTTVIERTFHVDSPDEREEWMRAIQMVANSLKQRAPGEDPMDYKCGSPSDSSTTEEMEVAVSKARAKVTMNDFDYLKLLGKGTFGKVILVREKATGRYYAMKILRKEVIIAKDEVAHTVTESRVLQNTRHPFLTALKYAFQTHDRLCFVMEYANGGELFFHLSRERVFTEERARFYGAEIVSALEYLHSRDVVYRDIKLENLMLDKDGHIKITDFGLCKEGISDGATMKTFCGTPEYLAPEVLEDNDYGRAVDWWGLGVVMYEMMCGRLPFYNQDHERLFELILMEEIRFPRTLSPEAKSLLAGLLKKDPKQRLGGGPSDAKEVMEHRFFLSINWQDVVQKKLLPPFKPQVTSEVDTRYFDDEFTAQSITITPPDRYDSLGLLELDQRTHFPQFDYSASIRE

[3] = Inhibition of full length human Akt1 […] mutant using GRPRTSSFAEGKK as substrate incubated for 40 mins by scintillation counting method
In short: (§2)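 Eurofins KinaseProfiler enzymatic assay on human Akt isoforms. IC50 values are the mean of at least three independent replicates ± standard deviation.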

SMMC-7721 = assay: Cytotoxicity against human SMMC-7721 cells assessed as reduction in cell viability by MTT assay; type: functional, cell-based
In short: (§3)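 Hepatoma cells were grown in DMEM with 10% FBS and streptomycin, then treated with compounds. Viability was read by MTT.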

[4] = target: RAC-gamma serine/threonine-protein kinase (Homo sapiens, UniProt Q9Y243, S472D); assay: Inhibition of full length human Akt3 S472D mutant using GRPRTSSFAEGKK as substrate incubated for 40 mins by scintillation counting method; in short: as §2
RAC-gamma serine/threonine-protein kinase, sequence (Q9Y243 2-479 S472D limits assumed): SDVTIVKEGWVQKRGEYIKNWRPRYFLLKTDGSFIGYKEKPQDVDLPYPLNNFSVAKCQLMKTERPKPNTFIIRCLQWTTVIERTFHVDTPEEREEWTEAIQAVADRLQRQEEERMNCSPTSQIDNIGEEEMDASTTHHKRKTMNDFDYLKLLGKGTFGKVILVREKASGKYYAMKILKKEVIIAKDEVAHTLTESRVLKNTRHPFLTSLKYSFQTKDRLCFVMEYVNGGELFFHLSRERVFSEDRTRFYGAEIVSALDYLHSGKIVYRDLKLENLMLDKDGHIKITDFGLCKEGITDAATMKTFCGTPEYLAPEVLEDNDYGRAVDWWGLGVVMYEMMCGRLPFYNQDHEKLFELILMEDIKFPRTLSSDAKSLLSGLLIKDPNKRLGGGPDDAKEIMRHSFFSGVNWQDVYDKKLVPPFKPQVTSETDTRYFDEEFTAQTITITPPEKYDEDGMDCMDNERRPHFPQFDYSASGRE

Huh-7 [5] = assay: Cytotoxicity against human Huh-7 cells assessed as reduction in cell viability by MTT assay; type: functional, cell-based; in short: as §3
[6] = target: cAMP-dependent protein kinase catalytic subunit alpha (Homo sapiens) (UniProt P17612); assay: Inhibition of full length human PKAcalpha assessed as remaining activity at 1 uM using LRRASLG as substrate incubated for 40 mins by scintillation counting method relative to control
In short: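 Run as an outsourced KinaseProfiler service, with human PKA and Akt1, Akt2 and Akt3 in the same panel. Each compound was tested at a single 1 µM concentration, and the result is reported as kinase activity remaining, as a percentage of control.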

Hep 3B2 = assay: Cytotoxicity against human Hep3B cells assessed as reduction in cell viability by MTT assay; type: functional, cell-based; in short: as §3
HepG2 = assay: Cytotoxicity against human HepG2 cells assessed as reduction in cell viability by MTT assay; type: functional, cell-based; in short: as §3
Homo sapiens = species: Homo sapiens; assay: Inhibition of full length human Akt1 […] mutant assessed as remaining activity at 1 uM using GRPRTSSFAEGKK as substrate incubated for 40 mins by scintillation counting method relative to control; in short: as §1
Huh-7 [7] = assay: Induction of autophagy flux arrest in human Huh-7 cells assessed as reduction in LC3 by immunofluorescence staining based assay; type: functional, cell-based
In short: (§4)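 Huh-7 cells with or without 0.2 µM compound were immunofluorescently co-stained for LC3 (autophagosome) and LAMP1 (lysosome). Co-localization was assessed by fluorescence imaging.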

Huh-7 [8] = assay: Induction of autophagy flux arrest in human Huh-7 cells assessed as reduction in LAMP1 by immunofluorescence staining based assay; type: functional, cell-based; in short: as §4

CCNCC(C(=O)N1CCN(c2ncnc3sc4c(c23)CCC4)CC1)c1ccc(Cl)cc1 (stereo not given)
Activity [1]: 21%
Activity [2]: 58%
IC50 [3]: 125 nM
IC50 (SMMC-7721): 1250 nM
IC50 [4]: 101 nM
IC50 (Huh-7 [5]): 283 nM
Activity [6]: 31%
IC50 (Hep 3B2): 541 nM
IC50 (HepG2): 580 nM
Activity (Homo sapiens): 1%

CC(C)NCC(C(=O)N1CCN(c2ncnc3sc4c(c23)CCN(C)C4)CC1)c1ccccc1Cl (stereo not given)
Activity [1]: 76%
Activity [2]: 83%
Activity [6]: 86%
Activity (Homo sapiens): 96%

COc1ccc(C(CNC(C)C)C(=O)N2CCN(c3ncnc4sc5c(c34)CCC5)CC2)cc1 (stereo not given)
Activity [1]: 42%
Activity [2]: 86%
Activity [6]: 66%
Activity (Homo sapiens): 18%

CC(C)NCC(C(=O)N1CCN(c2ncnc3sc4c(c23)CCN(C)C4)CC1)c1ccc(Cl)cc1 (stereo not given)
Activity [1]: 69%
Activity [2]: 91%
Activity [6]: 72%
Activity (Homo sapiens): 50%

CC(C)NCC(C(=O)N1CCN(c2ncnc3sc4c(c23)CCC4)CC1)c1ccc(Cl)cc1 (stereo not given)
Activity [1]: 19%
Activity [2]: 57%
Activity [6]: 45%
Activity (Homo sapiens): 11%

COc1ccc(C(CNC(C)C)C(=O)N2CCN(c3ncnc4sc5c(c34)CCN(C)C5)CC2)cc1 (stereo not given)
Activity [1]: 76%
Activity [2]: 78%
Activity [6]: 95%
Activity (Homo sapiens): 81%

CN1CCc2c(sc3ncnc(N4CCN(C(=O)C(CNC5CCCCC5)c5ccc(Cl)cc5)CC4)c23)C1 (stereo not given)
Activity [1]: 69%
Activity [2]: 88%
Activity [6]: 95%
Activity (Homo sapiens): 84%

CN1CCc2c(sc3ncnc(N4CCN(C(=O)C(CNC5CCCC5)c5ccc(Cl)cc5)CC4)c23)C1 (stereo not given)
Activity [1]: 76%
Activity [2]: 81%
Activity [6]: 82%
Activity (Homo sapiens): 82%

CC(C)NCC(C(=O)N1CCN(c2ncnc3sc4c(c23)CCN(C)C4)CC1)c1ccc(Br)cc1 (stereo not given)
Activity [1]: 72%
Activity [2]: 86%
Activity [6]: 88%
Activity (Homo sapiens): 69%

Cc1ccc(C(CNC(C)C)C(=O)N2CCN(c3ncnc4sc5c(c34)CCN(C)C5)CC2)cc1 (stereo not given)
Activity [1]: 73%
Activity [2]: 73%
Activity [6]: 90%
Activity (Homo sapiens): 78%

CCCCNCC(C(=O)N1CCN(c2ncnc3sc4c(c23)CCN(C)C4)CC1)c1ccc(Cl)cc1 (stereo not given)
Activity [1]: 84%
Activity [2]: 93%
Activity [6]: 81%
Activity (Homo sapiens): 81%

CC(C)NCC(C(=O)N1CCN(c2ncnc3sc4c(c23)CCC4)CC1)c1ccc(Br)cc1 (stereo not given)
Activity [1]: 20%
Activity [2]: 67%
IC50 [3]: 39 nM
IC50 (SMMC-7721): 521 nM
IC50 [4]: 95 nM
IC50 (Huh-7 [5]): 112 nM
Activity [6]: 23%
IC50 (Hep 3B2): 228 nM
IC50 (HepG2): 202 nM
Activity (Homo sapiens): 1%

CC(C)NCC(C(=O)N1CCN(c2ncnc3sc4c(c23)CCN(C(=O)N(C)C)C4)CC1)c1ccc(Cl)cc1 (stereo not given)
Activity [1]: 87%
Activity [2]: 95%
Activity [6]: 80%
Activity (Homo sapiens): 86%

CCCCNCC(C(=O)N1CCN(c2ncnc3sc4c(c23)CCC4)CC1)c1ccc(Cl)cc1 (stereo not given)
Activity [1]: 15%
Activity [2]: 56%
IC50 [3]: 166 nM
IC50 (SMMC-7721): 1350 nM
IC50 [4]: 137 nM
IC50 (Huh-7 [5]): 367 nM
Activity [6]: 37%
IC50 (Hep 3B2): 833 nM
IC50 (HepG2): 914 nM
Activity (Homo sapiens): 1%

CC(C)NCC(C(=O)N1CCN(c2ncnc3sc4c(c23)CCOC4)CC1)c1ccc(Cl)cc1 (stereo not given)
Activity [1]: 77%
Activity [2]: 81%
Activity [6]: 78%
Activity (Homo sapiens): 78%

CC(C)NCC(C(=O)N1CCN(c2ncnc3sc4c(c23)CCC4)CC1)c1ccccc1Cl (stereo not given)
Activity [1]: 92%
Activity [2]: 101%
Activity [6]: 95%
Activity (Homo sapiens): 88%

CC(C)NCC(C(=O)N1CCN(c2ncnc3sc4c(c23)CCN(C2CC2)C4)CC1)c1ccc(Cl)cc1 (stereo not given)
Activity [1]: 70%
Activity [2]: 71%
Activity [6]: 92%
Activity (Homo sapiens): 77%

CC(C)NC[C@@H](C(=O)N1CCN(c2ncnc3c2[C@H](C)C[C@H]3O)CC1)c1ccc(Cl)cc1 [IPATASERTIB]
Activity (Huh-7 [7]): Active
Activity (Huh-7 [8]): Active
IC50 [3]: 19 nM
IC50 (SMMC-7721): 661 nM
IC50 (Huh-7 [5]): 167 nM
IC50 (Hep 3B2): 389 nM
IC50 (HepG2): 268 nM

CC(C)NCC(C(=O)N1CCN(c2ncnc3sc4c(c23)CCCC4)CC1)c1ccc(Cl)cc1 (stereo not given)
Activity [1]: 63%
Activity [2]: 72%
Activity [6]: 78%
Activity (Homo sapiens): 55%

CC(C)NCC(C(=O)N1CCN(c2ncnc3sc4c(c23)CCN(Cc2ccccc2)C4)CC1)c1ccc(Cl)cc1 (stereo not given)
Activity [1]: 71%
Activity [2]: 77%
Activity [6]: 80%
Activity (Homo sapiens): 71%

CCN1CCc2c(sc3ncnc(N4CCN(C(=O)C(CNC(C)C)c5ccc(Cl)cc5)CC4)c23)C1 (stereo not given)
Activity [1]: 71%
Activity [2]: 82%
Activity [6]: 87%
Activity (Homo sapiens): 73%

CCNCC(C(=O)N1CCN(c2ncnc3sc4c(c23)CCN(C)C4)CC1)c1ccc(Cl)cc1 (stereo not given)
Activity [1]: 74%
Activity [2]: 107%
Activity [6]: 91%
Activity (Homo sapiens): 95%

O=C(C(CNC1CCCCC1)c1ccc(Cl)cc1)N1CCN(c2ncnc3sc4c(c23)CCC4)CC1 (stereo not given)
Activity [1]: 11%
Activity [2]: 51%
IC50 [3]: 51 nM
IC50 (SMMC-7721): 978 nM
IC50 [4]: 45 nM
IC50 (Huh-7 [5]): 159 nM
Activity [6]: 29%
IC50 (Hep 3B2): 294 nM
IC50 (HepG2): 386 nM
Activity (Homo sapiens): 1%

CC(C)NCC(C(=O)N1CCN(c2ncnc3sc4c(c23)CCN(C)C4)CC1)c1ccc(F)cc1 (stereo not given)
Activity [1]: 87%
Activity [2]: 111%
Activity [6]: 97%
Activity (Homo sapiens): 88%

CC(C)NCC(C(=O)N1CCN(c2ncnc3sc4c(c23)CCC4)CC1)c1ccc(F)cc1 (stereo not given)
Activity [1]: 45%
Activity [2]: 104%
Activity [6]: 77%
Activity (Homo sapiens): 26%

CCCN1CCc2c(sc3ncnc(N4CCN(C(=O)C(CNC(C)C)c5ccc(Cl)cc5)CC4)c23)C1 (stereo not given)
Activity [1]: 79%
Activity [2]: 89%
Activity [6]: 88%
Activity (Homo sapiens): 75%

CC(C)NCC(C(=O)N1CCN(c2ncnc3sc4c(c23)CCN(C(C)C)C4)CC1)c1ccc(Cl)cc1 (stereo not given)
Activity [1]: 78%
Activity [2]: 81%
Activity [6]: 84%
Activity (Homo sapiens): 76%
